According to ChEMBL document CHEMBL4732032, “Discovery of novel JAK2 and EGFR inhibitors from a series of thiazole-based chalcone derivatives” (RSC Med Chem, 2021):

Key:
[1] = target: Tyrosine-protein kinase JAK2 (Homo sapiens, UniProt O60674); test: Inhibition of recombinant human JAK2 JH1 domain expressed in baculovirus infected insect cells using poly-Glu-Tyr (51 to 68 residues) as substrate incubated for 1 hr in presence of ATP by ADP-Glo assay
[2] = Potency index, ratio of ruxolitinib IC50 to test compound IC50 for human HEL 92.1.7 cells expressing JAK2 assessed as reduction in cell viability incubated for 72 hrs by presto blue reagent assay; assay type: functional
TF-1 = test: Cytotoxicity against human TF-1 cells expressing JAK2 assessed as reduction in cell viability incubated for 72 hrs by presto blue reagent assay; assay type: functional, cell-based; details: TF-1, 72 h
HEL 92.1.7 = test: Cytotoxicity against human HEL 92.1.7 cells expressing JAK2 assessed as reduction in cell viability incubated for 72 hrs by presto blue reagent assay; assay type: functional, cell-based; details: HEL 92.1.7, 72 h
Vero = test: Cytotoxicity against African green monkey Vero cells assessed as reduction in cell viability incubated for 72 hrs by MTT assay; details: Chlorocebus sabaeus
[3] = target: T1, Epidermal growth factor receptor (Homo sapiens, UniProt P00533); test: Inhibition of human EGFR TK domain expressed in Escherichia coli BL21 (DE3) pLysS using poly-Glu-Tyr (51 to 68 residues) as substrate incubated for 1 hr by ADP-Glo assay
A549 = test: Cytotoxicity against human A549 cells expressing EGFR assessed as reduction in cell viability incubated for 72 hrs by MTT assay; assay type: functional, cell-based; details: A549, 72 h
A-431 = test: Cytotoxicity against human A-431 cells expressing EGFR assessed as reduction in cell viability incubated for 72 hrs by MTT assay; assay type: functional, cell-based; details: A-431, 72 h
[4] = target: T1, Epidermal growth factor receptor; test: Inhibition of EGFR (unknown origin)
In short: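 ADP-Glo luminescent kinase assay in 40 mM Tris–HCl pH 7.5, 20 mM MgCl2, 0.1 mg/mL BSA. EGFR added at 1.25 ng/μL with inhibitor, then a mix of 5 μM ATP and 2.5 μM poly(Glu-Tyr); reaction run 1 h at room temperature. ADP-Glo reagent added for 40 min, then detection reagent for 30 min. Run in triplicate; % inhibition calculated against a no-inhibitor control.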

[5] = Potency index, ratio of erlotinib IC50 to test compound IC50 human A549 cells expressing EGFR assessed as reduction in cell viability incubated for 72 hrs by MTT assay; assay type: functional
[6] = Antiproliferative activity against human HMC 1.1 cells harboring KIT V560G mutant assessed as inhibition of cell proliferation measured after 72 hrs by MTS assay; assay type: functional, cell-based; details: HMC-1.1, 72 h

Chain of Tyrosine-protein kinase JAK2 (O60674 whole entry, the tested form may be a part): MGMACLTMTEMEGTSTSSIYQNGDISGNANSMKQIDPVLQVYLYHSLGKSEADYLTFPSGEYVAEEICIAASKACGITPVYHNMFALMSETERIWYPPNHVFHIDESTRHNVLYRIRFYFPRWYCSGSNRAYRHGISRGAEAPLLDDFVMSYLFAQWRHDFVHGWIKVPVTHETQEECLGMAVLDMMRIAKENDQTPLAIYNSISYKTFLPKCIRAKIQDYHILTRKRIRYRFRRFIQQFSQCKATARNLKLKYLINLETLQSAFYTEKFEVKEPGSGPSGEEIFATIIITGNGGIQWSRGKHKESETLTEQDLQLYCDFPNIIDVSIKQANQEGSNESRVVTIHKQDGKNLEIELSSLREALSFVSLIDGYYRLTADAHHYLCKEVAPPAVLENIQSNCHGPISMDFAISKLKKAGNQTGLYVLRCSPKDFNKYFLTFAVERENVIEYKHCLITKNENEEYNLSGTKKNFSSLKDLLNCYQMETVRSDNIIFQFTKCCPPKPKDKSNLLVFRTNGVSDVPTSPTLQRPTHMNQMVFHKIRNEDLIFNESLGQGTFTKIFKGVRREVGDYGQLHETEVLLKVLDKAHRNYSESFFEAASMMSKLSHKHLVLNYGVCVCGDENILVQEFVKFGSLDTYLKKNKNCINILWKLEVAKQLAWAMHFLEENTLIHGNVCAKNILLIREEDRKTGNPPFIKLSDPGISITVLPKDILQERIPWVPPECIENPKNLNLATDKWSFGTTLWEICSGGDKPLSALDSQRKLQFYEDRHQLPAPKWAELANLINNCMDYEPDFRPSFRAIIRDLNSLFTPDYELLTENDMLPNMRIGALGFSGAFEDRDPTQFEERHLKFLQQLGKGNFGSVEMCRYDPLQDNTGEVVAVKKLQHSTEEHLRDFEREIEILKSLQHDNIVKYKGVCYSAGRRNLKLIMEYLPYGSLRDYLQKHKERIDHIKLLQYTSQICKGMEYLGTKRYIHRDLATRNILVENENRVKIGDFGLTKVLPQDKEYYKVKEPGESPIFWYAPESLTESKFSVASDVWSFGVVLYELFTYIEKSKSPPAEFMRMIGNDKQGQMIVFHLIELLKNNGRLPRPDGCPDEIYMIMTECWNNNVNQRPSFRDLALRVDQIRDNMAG
T1 sequence (P00533 whole entry, the tested form may be a part): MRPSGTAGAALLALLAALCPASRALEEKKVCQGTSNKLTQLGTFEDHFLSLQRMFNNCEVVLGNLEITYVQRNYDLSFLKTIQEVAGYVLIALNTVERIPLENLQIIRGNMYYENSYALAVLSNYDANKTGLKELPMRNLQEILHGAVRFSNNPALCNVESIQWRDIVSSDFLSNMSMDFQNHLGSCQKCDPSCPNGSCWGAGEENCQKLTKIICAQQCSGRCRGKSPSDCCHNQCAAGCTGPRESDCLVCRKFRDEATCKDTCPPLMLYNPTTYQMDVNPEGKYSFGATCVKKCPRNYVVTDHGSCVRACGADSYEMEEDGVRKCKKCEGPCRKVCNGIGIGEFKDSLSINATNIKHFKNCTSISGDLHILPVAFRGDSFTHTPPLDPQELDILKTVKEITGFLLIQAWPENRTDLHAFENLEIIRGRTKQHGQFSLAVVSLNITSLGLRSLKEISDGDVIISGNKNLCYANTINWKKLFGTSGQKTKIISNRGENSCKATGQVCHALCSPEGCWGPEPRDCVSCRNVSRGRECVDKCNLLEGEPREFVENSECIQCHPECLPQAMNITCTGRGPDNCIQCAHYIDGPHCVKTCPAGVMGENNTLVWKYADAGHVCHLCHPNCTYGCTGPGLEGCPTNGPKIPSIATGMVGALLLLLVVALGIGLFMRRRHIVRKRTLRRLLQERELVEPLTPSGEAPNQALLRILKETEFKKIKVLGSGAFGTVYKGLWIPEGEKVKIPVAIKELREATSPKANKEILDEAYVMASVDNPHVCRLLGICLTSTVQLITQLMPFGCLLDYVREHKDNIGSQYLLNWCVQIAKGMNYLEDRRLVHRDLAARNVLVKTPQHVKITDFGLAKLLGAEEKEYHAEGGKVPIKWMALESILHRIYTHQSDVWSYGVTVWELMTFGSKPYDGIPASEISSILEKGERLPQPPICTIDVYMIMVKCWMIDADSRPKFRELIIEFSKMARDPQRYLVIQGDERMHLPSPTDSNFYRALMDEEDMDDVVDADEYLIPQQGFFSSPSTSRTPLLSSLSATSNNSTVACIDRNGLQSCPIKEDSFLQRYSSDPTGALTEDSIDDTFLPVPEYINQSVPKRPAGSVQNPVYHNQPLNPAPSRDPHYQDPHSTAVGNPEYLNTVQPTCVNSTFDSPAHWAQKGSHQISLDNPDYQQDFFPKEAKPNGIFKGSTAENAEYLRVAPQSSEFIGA

IC50 [1] | IC50 [3] | Structure (SMILES) | Ratio IC50 [2] | IC50 (TF-1) | IC50 (HEL 92.1.7) | IC50 (Vero) | IC50 (A549) | IC50 (A-431) | also measured
0.0203 µM | 0.256 µM | CNc1nc(C)c(C(=O)/C=C/c2nccs2)s1 | 2 | 30.2 µM | 6.89 µM | > 100 µM | – | – | –
– | – | CNc1nc(C)c(C(=O)/C=C/c2cccs2)s1 | – | – | – | > 100 µM | 62.1 µM | 28.5 µM | –
– | – | O=C(Cc1csc2nc3ccccc3n12)Nc1ccccc1O | – | – | – | – | – | – | IC50 [4]: 0.055 µM
0.0339 µM | 0.0337 µM | CNc1nc(C)c(C(=O)/C=C/c2ccc(O)cc2)s1 | – | – | – | > 100 µM | 16.3 µM | 8.04 µM | Ratio IC50 [5]: 2
0.0176 µM | 0.144 µM | CNc1nc(C)c(C(=O)/C=C/c2ccsc2)s1 | 2 | 32 µM | 9.96 µM | – | – | – | –
– | – | Cc1cn(-c2cc(NC(=O)c3ccc(Nc4nc(-c5cccnc5)cs4)c(C)c3)cc(C(F)(F)F)c2)cn1 | – | – | – | – | – | – | IC50 [6]: 0.138 µM
